Legend:
IRAK1 = IRAK1 (Homo sapiens, UniProt P51617); test: MRC Dundee kinase panel screen at 10 μM; assay type: biochemical
[1] = tested on: TNF expression in THP-1 cells; test: Cytokine dose–response curves in THP-1 cells; assay type: cell-based, human; settings: read-out: IC50 TNF expression; LPS-stimulated THP-1, 24 h
Summary of the method: (§1)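 THP-1 cells differentiated with PMA (100 nM) for up to 72 h, then rested 24 h in PMA-free RPMI. Pretreated with test compound (3.2 nM–32 μM) or DMSO vehicle, then stimulated with LPS (10 ng/mL). After 24 h, TNF, IL-6 and IL-1β in supernatant measured by Luminex and expressed as percent of vehicle control; n = 3.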

MLK1 = MLK1 (Homo sapiens, UniProt P80192); test: Dose–response of top 10 kinase hits; assay type: biochemical; settings: read-out: IC50 MLK1, n = 2
MAP4K5 = MAP4K5 (Homo sapiens, UniProt Q9Y4K4); test: Dose–response of top 10 kinase hits; assay type: biochemical; settings: read-out: IC50 MAP4K5, n = 2
ULK2 = target: T1, ULK2 (Homo sapiens, UniProt Q8IYT8); test: Dose–response of top 10 kinase hits; assay type: biochemical; settings: read-out: IC50 ULK2, n = 2
T1 sequence (Q8IYT8 1-1036): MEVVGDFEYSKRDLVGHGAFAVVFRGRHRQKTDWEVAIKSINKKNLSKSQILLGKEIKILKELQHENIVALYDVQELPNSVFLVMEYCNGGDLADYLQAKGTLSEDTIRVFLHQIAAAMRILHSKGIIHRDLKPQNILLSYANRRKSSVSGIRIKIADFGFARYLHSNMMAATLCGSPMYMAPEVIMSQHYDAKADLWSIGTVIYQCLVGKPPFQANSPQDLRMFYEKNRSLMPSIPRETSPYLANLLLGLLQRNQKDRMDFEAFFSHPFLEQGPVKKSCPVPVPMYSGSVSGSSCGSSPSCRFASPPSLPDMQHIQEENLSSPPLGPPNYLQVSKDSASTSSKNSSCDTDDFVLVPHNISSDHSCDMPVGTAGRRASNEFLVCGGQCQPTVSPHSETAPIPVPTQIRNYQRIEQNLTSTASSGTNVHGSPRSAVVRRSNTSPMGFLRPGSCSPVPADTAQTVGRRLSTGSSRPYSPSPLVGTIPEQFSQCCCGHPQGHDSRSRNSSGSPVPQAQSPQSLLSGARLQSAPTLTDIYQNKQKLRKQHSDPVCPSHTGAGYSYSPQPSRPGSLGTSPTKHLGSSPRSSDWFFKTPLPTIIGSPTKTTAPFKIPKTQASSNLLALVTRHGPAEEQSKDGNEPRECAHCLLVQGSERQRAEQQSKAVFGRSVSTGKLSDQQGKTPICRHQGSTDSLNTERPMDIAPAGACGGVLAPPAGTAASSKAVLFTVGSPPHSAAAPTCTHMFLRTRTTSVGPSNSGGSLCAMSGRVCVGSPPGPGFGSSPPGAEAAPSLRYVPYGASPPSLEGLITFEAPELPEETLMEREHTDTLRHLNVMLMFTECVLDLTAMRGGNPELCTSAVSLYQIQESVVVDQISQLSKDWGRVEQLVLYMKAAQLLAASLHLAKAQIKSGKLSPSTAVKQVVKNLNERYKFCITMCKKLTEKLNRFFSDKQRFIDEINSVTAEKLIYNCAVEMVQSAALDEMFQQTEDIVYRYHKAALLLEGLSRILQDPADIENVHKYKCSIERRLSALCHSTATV

[2] = tested on: IL-6 expression in THP-1 cells; test: Cytokine dose–response curves in THP-1 cells; assay type: cell-based, human; settings: read-out: IC50 IL-6 expression; LPS-stimulated THP-1, 24 h
Summary of the method: as §1

IRAK4 = target: T2, IRAK4 (Homo sapiens, UniProt Q9NWZ3); test: Potency of takinib analogues against IRAK4; assay type: biochemical
T2 sequence (Q9NWZ3 1-460): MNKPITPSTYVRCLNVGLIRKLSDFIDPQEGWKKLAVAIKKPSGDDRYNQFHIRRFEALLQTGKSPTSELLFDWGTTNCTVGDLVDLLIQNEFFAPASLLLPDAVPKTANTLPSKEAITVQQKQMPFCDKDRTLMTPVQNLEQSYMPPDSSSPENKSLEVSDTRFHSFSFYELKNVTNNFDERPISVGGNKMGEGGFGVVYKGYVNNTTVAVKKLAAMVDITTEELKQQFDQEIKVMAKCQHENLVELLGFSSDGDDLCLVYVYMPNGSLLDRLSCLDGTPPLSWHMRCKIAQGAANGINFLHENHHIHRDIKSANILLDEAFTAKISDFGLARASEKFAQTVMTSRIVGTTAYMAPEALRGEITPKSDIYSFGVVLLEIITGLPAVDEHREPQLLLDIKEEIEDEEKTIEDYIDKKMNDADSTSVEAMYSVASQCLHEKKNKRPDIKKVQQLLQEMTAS

NUAK = target: T3, NUAK (Homo sapiens, UniProt O60285); test: Dose–response of top 10 kinase hits; assay type: biochemical; settings: read-out: IC50 NUAK, n = 2
T3 sequence (O60285 1-661): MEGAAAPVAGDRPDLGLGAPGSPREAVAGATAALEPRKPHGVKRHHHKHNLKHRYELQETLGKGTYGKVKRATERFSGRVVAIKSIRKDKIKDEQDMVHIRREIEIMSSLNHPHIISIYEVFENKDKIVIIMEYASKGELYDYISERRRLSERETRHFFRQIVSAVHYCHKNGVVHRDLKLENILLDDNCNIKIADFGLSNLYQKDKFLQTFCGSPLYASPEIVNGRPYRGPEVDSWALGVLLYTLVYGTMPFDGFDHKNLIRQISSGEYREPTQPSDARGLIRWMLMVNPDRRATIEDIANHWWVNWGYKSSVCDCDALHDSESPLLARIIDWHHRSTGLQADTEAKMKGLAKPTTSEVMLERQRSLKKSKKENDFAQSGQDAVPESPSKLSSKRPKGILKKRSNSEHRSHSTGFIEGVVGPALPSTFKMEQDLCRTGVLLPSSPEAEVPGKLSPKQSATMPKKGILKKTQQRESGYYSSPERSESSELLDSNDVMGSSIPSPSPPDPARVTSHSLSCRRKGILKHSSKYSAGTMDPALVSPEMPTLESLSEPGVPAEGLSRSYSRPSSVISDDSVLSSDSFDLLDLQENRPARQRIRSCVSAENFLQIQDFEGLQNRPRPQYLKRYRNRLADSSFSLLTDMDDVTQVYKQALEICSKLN

[3] = Bioavailability in adult CD-1 mice; assay type: in vivo
[4] = oral administration, normal mice

IRAK1, sequence (P51617 whole entry): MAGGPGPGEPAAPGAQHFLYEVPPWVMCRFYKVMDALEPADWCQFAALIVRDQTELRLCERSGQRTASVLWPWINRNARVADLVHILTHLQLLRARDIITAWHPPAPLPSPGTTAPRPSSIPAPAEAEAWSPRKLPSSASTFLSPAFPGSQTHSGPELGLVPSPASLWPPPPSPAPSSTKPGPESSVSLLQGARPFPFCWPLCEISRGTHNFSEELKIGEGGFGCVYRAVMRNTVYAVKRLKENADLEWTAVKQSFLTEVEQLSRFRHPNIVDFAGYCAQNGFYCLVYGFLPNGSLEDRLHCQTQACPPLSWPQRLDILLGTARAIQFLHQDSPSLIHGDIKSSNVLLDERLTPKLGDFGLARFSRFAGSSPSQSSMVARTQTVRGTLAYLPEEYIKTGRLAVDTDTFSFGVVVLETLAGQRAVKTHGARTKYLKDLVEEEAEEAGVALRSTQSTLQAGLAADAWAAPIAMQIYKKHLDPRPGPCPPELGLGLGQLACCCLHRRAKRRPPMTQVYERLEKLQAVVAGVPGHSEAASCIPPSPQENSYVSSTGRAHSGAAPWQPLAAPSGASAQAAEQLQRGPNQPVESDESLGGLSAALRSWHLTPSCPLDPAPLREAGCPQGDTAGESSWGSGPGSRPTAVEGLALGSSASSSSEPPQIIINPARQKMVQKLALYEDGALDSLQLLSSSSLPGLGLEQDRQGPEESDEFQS
MAP4K5, sequence (Q9Y4K4 whole entry): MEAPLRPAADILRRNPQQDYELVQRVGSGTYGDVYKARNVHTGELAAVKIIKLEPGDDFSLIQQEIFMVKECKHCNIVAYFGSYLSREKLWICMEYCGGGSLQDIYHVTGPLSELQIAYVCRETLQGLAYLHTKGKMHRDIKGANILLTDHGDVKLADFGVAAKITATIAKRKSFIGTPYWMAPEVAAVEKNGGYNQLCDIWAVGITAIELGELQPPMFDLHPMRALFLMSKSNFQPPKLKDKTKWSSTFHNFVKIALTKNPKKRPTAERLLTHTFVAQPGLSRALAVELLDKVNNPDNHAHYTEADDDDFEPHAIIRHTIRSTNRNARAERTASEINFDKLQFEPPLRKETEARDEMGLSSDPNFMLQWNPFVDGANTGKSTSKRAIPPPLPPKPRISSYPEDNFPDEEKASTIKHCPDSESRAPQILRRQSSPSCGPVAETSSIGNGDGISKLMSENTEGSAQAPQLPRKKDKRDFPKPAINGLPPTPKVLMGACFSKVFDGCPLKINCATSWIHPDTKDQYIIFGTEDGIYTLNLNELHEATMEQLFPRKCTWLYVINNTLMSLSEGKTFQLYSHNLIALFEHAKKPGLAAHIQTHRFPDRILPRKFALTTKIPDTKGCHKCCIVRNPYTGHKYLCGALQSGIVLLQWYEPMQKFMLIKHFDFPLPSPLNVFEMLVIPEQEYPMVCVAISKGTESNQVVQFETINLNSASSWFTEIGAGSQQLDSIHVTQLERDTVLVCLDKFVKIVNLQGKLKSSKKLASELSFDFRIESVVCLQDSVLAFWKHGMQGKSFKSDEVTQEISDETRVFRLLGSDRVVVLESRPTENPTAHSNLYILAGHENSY
MLK1, sequence (P80192 whole entry): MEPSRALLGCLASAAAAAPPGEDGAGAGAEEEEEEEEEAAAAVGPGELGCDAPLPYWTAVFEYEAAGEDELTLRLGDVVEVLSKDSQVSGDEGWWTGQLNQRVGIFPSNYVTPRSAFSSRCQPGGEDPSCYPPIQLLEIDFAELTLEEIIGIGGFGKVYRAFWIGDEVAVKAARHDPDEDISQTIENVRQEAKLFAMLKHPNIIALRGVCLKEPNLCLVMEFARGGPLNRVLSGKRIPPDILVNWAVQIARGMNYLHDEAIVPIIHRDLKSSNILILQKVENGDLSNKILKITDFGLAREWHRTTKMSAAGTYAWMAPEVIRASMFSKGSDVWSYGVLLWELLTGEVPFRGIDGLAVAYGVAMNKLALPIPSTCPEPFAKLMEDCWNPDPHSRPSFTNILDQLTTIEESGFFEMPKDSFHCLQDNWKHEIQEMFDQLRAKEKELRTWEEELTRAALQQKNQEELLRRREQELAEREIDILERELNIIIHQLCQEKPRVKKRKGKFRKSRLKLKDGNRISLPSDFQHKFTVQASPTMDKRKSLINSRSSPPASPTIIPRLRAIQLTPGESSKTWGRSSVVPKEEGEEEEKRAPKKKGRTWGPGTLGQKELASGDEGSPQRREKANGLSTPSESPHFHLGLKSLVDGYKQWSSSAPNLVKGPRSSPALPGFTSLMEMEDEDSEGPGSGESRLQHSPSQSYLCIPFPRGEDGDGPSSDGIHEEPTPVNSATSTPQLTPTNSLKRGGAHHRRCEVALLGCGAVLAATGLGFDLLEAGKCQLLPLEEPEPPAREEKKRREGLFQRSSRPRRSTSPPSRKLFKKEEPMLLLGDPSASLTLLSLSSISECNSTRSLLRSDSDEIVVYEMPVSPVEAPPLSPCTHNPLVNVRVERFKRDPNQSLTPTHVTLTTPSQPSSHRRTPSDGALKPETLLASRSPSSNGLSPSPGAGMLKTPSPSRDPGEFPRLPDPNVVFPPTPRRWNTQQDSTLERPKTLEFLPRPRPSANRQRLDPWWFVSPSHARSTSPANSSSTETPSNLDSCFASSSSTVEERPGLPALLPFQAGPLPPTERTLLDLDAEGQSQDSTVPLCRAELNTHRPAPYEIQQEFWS

Question: Which enzymatic activity (IRAK1) does the source give for `CCCn1c(NC(=O)c2cccc(C(N)=O)c2)nc2ccc(CN3CCCCC3)cc21` [HS-276] here?
Answer: < 15%

Question: What about the IC50 [1] of the same molecule?
Answer: 138 nM

Question: What about the IC50 (MLK1) of the same molecule?
Answer: 5580 nM

Question: And the IC50 (MAP4K5)?
Answer: 124 nM

Question: What about the IC50 (ULK2) of the same molecule?
Answer: 63 nM

Question: What about the IC50 [2] of the same molecule?
Answer: 201 nM

Question: And the “IRAK4 inhibition in dose–response experiments” value (IRAK4; Figure 2d)?
Answer: minimal IRAK4 inhibition

Question: What about the Ratio (IRAK4; IRAK4 IC50 over TAK1 IC50) of the same molecule?
Answer: 1000

Question: And the IC50 (IRAK4; read-out: IRAK4 IC50)?
Answer: 2500 nM

Question: And the “preference for TAK1 over IRAK4” value (IRAK4; selectivity)?
Answer: 1000 fold

Question: And the IC50 (NUAK)?
Answer: 270 nM

Question: What about the AUC0-last ([3]; mouse, IV, 30 mg/kg) of the same molecule?
Answer: 7960.0 ng·h/mL

Question: And the Cmax ([3]; mouse, IV, 30 mg/kg)?
Answer: 11,162 ng/ml

Question: And the Tmax ([3]; mouse, IV, 30 mg/kg)?
Answer: 0.08 h

Question: What about the half-life ([3]; mouse, IV, 30 mg/kg) of the same molecule?
Answer: 1.24 h

Question: What about the “%F” value ([3]; mouse, PO, 30 mg/kg) of the same molecule?
Answer: 98.1%

Question: What about the AUC0-last ([3]; mouse, PO, 30 mg/kg) of the same molecule?
Answer: 7812 ng·h/mL

Question: And the Cmax ([3]; mouse, PO, 30 mg/kg)?
Answer: 3682 ng/mL

Question: And the Tmax ([3]; mouse, PO, 30 mg/kg)?
Answer: 1 h

Question: And the half-life ([3]; mouse, PO, 30 mg/kg)?
Answer: 1.41 h

Question: And the bioavailability [3, 4]?
Answer: > 95%

Question: And the plasma levels [3, 4]?
Answer: μM plasma levels
